Data reported in ChEMBL document CHEMBL2169822, “Discovery and optimization of 1,3,4-trisubstituted-pyrazolone derivatives as novel, potent, and nonsteroidal farnesoid X receptor (FXR) selective antagonists” (J Med Chem, 2012).
Calls of active or inactive are those of the source. The calls are words filed in the database; no cut-off is given here.

How the values were obtained:
[1] = molecular target: T1, Peroxisome proliferator-activated receptor gamma (Homo sapiens) (UniProt P37231); assay: Antagonist activity at recombinant PPARgamma LBD expressed in HEK293T cells co-expressing GAL4 DBD assessed as inhibition of rosiglitazone-induced transactivation at 20 uM by luciferase reporter gene assay; assay type: functional, cell-based; conditions: HEK-293T
T1 sequence (whole entry): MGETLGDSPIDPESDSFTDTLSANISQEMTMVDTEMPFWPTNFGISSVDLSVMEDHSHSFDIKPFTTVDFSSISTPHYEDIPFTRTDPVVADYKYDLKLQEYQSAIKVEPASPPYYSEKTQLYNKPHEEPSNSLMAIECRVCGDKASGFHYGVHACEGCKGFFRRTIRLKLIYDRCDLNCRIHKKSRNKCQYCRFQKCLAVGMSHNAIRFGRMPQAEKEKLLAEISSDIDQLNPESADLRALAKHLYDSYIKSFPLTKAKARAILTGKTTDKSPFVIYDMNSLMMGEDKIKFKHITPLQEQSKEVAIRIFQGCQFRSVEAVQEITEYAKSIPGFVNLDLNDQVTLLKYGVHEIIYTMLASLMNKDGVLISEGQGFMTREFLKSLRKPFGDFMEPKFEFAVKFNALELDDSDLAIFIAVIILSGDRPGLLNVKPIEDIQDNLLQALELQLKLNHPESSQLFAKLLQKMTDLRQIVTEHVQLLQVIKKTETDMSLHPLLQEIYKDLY
Outline: (§1)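 One-hybrid assay in HEK293T cells cotransfected with a Gal4 DBD–NR-LBD fusion (RXRα, LXRα, GR, PR, PPARδ or PPARγ) plus UAS-TK-Luc reporter. Compound was 20 μM, given alone or with agonist: 9cRA 0.1 μM (RXRα), TO901317 0.5 μM (LXRα), dexamethasone 50 nM (GR), progesterone 100 nM (PR), GW1516 10 μM (PPARδ), rosiglitazone 10 μM (PPARγ). Luciferase read-out; three independent experiments.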

Mus musculus = assay: Reduction of serum triglyceride level in cholesterol-fed C57BL/6 mouse administered orally after 10 days; assay type: functional, organism-based
Outline: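 Male C57BL/6 mice, 8–12 weeks old, were randomized into five groups of nine. Control mice had ground chow; the other groups had chow with 2% cholesterol. Compound (50 or 100 mg/kg) or reference (100 mg/kg) was suspended in 0.5% CMC-Na and given by oral gavage; control and vehicle mice got 0.5% CMC-Na. Serum and hepatic triglyceride and total cholesterol were measured.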

[2] = Binding affinity to FXRalphaLBD assessed as fluorescence quenching after 1 hr
Outline: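 Untagged FXRαLBD (His-tag removed with thrombin; Ni-NTA and ion exchange purified), 1 μM, was incubated with varied compound concentrations for 1 h at 4 °C. Tryptophan fluorescence was read at 25 °C: excitation 280 nm, emission 300–400 nm, 5 nm slits. KD was fitted from quenching.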

[3] = molecular target: T2, Glucocorticoid receptor (Homo sapiens) (UniProt P04150); assay: Antagonist activity at recombinant GR LBD expressed in HEK293T cells co-expressing GAL4 DBD assessed as inhibition of dexamethasone-induced transactivation at 20 uM by luciferase reporter gene assay; assay type: functional, cell-based; conditions: HEK-293T; outline: as §1
T2 sequence (whole entry): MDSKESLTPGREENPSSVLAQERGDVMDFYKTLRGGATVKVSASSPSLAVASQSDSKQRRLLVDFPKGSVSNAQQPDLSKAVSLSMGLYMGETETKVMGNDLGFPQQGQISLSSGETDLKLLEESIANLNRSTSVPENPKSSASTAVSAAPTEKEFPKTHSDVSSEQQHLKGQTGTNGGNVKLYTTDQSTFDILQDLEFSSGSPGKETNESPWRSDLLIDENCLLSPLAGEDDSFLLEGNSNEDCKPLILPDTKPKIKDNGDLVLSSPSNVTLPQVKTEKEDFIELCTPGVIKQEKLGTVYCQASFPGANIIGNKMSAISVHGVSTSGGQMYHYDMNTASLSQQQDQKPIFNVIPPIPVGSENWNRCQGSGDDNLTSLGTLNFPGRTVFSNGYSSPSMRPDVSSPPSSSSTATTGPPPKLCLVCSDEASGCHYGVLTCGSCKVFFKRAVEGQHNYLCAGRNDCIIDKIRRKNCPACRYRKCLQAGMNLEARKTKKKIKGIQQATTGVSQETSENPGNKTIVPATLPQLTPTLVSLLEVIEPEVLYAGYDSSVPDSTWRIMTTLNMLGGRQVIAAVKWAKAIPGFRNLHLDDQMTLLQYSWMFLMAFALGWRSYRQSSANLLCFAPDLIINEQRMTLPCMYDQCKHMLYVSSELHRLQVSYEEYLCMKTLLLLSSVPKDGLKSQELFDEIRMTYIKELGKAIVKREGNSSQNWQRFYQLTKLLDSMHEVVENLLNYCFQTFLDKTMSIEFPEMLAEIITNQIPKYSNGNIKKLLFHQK

[4] = molecular target: T3, Oxysterols receptor LXR-alpha (Homo sapiens) (UniProt Q13133); assay: Agonist activity at recombinant LXRalphaLBD expressed in HEK293T cells co-expressing GAL4 DBD at 20 uM by transactivation assay; assay type: functional, cell-based; conditions: HEK-293T; outline: as §1
T3 sequence (whole entry): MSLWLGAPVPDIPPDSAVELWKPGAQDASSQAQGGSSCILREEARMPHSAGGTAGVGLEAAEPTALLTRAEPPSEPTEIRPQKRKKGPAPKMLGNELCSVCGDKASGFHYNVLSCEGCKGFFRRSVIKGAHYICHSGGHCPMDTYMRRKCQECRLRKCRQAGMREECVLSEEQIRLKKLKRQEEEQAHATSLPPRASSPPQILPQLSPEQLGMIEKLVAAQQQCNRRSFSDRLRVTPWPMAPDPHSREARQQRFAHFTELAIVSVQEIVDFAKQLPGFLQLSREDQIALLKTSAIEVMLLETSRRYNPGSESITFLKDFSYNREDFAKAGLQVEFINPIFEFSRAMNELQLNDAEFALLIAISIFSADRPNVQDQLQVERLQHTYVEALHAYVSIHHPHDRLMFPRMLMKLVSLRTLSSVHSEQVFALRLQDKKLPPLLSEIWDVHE

[5] = molecular target: T4, Peroxisome proliferator-activated receptor delta (Homo sapiens) (UniProt Q03181); assay: Agonist activity at recombinant PPARdelta LBD expressed in HEK293T cells co-expressing GAL4 DBD at 20 uM by transactivation assay; assay type: functional, cell-based; conditions: HEK-293T; outline: as §1
T4 sequence (whole entry): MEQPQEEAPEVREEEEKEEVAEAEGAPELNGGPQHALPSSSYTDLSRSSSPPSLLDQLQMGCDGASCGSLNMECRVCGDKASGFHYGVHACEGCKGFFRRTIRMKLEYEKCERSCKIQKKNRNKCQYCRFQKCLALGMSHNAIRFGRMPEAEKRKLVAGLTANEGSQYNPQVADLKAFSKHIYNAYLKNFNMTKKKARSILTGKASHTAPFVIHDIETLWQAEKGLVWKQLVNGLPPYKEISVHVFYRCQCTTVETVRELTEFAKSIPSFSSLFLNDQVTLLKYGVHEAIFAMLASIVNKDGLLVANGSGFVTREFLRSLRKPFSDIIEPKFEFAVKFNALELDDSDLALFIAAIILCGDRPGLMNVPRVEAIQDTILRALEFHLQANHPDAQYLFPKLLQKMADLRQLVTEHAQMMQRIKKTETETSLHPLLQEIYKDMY

- inhibition [1]: inactive
- Activity [2]: Dose-dependent effect
- Kd [2]: 23.1 µM
- inhibition [3]: inactive
- Activity [4]: inactive
- Activity [5]: inactive
Structure (SMILES): COc1cc(/C=C2\C(=O)N(c3cccc([N+](=O)[O-])c3)N=C2c2ccccc2)ccc1O
- Activity (Mus musculus): Dose-dependent effect
